Screening data deposited in PubChem by Broad Institute.
A selection: hits, their analogues and other compounds. The true share with any hit is near 3.4%.
AF4-AF9 inh – inhibitors of AF4 peptide binding to AF9, primary screen, biochemical, AlphaScreen, biotin-AF4 peptide, FLAG-AF9, single point; Protein AF-9 (Homo sapiens), P42568; inhibition, % at 10 µM; 350,000 compounds, 0.47% hits;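 active = every replicate reaching a set inhibition limit, whatever the replicate mean, cut at about 25% in these data; inconclusive = mean inhibition reaches that limit but some replicates miss it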
Target sequence (P42568 whole entry, looked up): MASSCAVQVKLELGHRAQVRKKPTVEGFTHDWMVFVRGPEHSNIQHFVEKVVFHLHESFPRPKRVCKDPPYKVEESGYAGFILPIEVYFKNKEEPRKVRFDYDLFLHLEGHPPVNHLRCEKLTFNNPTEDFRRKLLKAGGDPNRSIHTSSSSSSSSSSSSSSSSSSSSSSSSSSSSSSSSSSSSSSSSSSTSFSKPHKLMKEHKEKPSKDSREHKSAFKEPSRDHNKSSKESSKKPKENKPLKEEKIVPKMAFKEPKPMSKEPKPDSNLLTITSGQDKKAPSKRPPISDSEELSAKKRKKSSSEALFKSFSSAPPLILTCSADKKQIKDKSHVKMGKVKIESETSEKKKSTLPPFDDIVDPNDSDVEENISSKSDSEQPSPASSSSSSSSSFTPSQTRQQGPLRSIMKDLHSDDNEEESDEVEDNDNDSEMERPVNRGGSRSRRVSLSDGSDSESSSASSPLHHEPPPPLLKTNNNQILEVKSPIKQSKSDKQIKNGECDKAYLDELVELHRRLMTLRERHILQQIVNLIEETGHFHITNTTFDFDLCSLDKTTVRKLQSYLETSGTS
ERAP1 HTS inh – human ERAP1 aminopeptidase inhibitors, primary screen, biochemical, single point, plate reader; recombinant ERAP1, Leu-AMC fluorescence, 60 min; inhibition, % at 10.7 µM; 340,000 compounds, 0.15% hits;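 active = mean replicate inhibition of at least 30%, or all replicates individually reaching that 30% level; inactive = mean below 30% and not every replicate reaching it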
Ecoli rRNA inh – reduced GFP signal of wild-type E. coli, primary screen, bacterial rRNA inhibitor project, GFP/RFP fluorescence, OD600, single point; E. coli WT GFP vs humanized-ribosome RFP mutants, 24 h; stronger effect = lower value; DMSO median 0, no signal -100; 350,000 compounds, 1.6% hits; GFP signal change (wild-type ribosome), % (no concentration beside the values);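 active = significant combined selectivity score with lowered wild-type GFP, culture density cut under 30%, mutant RFP and density less affected; inactive = any of these conditions unmet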
SIRT5 block – SIRT5 desuccinylase inhibitors, primary screen, biochemical, fluorescence imaging, single point, set 5 | NAD-dependent protein deacylase sirtuin-5, mitochondrial (Homo sapiens), Q9NXA8 | Purified SirT5, succinyl-peptide AMC, trypsin-coupled fluorescence | inhibition, % at 15 µM | 330,000 compounds, 1.1% hits | AID 652115, 2013; in the data active = inhibition above about 15%; inconclusive = no clear call, values can overlap the other calls
E-sel inducer – E-selectin induction in HUVECs, primary screen, imaging, HUVEC, immunofluorescence imaging, single point; P16581; normalized: neutral wells 0, TNF-alpha wells 100; activation, % at 7.58 µM; 260,000 compounds, 0.37% hits;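 active = mean E-selectin-positive cell signal at least 10% of the positive control, reached in at least 60% of replicates, without over 20% cell loss; inconclusive = no rule given, readout overlaps actives, possibly toxicity-flagged; inactive = the rest, including those meeting only one limit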
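assay system = HUVEC, human umbilical vein endothelial cells | input = 3,000 HUVEC seeded per well | medium = EGM-2 growth medium on 0.1% gelatin-coated wells | dosing = one compound dose added by pin transfer | signal = immunofluorescence imaging | read-out basis = % PE-positive cells | control set = TNF-alpha, DMSO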
S100A4 MyoIIA – inhibitors of S100A4-myosin IIA peptide binding, primary screen, biochemical, fluorescence polarization, TAMRA-MyoIIA peptide | Protein S100-A4 (Homo sapiens), P26447 | inhibition, % at 10.7 µM | 360,000 compounds, 0.14% hits;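 active = mean inhibition of at least 70% across replicates, with every replicate also reaching that level; inconclusive = mean inhibition reaches 70% but some replicates fall short; inactive = mean inhibition below 70%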
Target sequence (P26447 whole entry, looked up): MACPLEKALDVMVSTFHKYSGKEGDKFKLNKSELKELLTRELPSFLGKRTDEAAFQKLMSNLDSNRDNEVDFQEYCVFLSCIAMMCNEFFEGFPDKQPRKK
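incubation = readout 5 min after mixing, signal stable up to 60 min | system = S100A4 monomer protein | buffer or medium = HEPES pH 7.2 with CaCl2, KCl, NaCl, DTT, Triton | benchmarks = neutral control DMSO, positive control TFP | also added = fluorescent myosin IIA peptide, 5 nM | compound dosing = one concentration per compound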
AlphaScreen intf – AlphaScreen signal interference counter-screen, dose response, artefact control, biochemical, cherry-picked samples, luminescence; shares compounds with AF4-AF9 inh; AC50, µM (highest dose often 12 µM); 530 compounds, 45% hits; AID 720494, 2013; cut-off not given, nearly all actives have AC50 up to about 14 µM
Hits are given with their value; . = inactive; ? = inconclusive; / = not tested or not shown; ! = not confirmed by another sample.

SMILES	AF4-AF9 inh	ERAP1 HTS inh	Ecoli rRNA inh	SIRT5 block	E-sel inducer	S100A4 MyoIIA	AlphaScreen intf
COc1ccc(NS(=O)(=O)c2ccc(C)c(C(=O)N3CCN(Cc4cc(OC)ccc4OC)CC3)c2)cc1	34.9	.	.	.	.	.	.
COc1ccc(N2CCN(CCCNC(=O)C(=O)c3c(C)n(C)c4ccccc34)CC2)cc1	37.0	.	.	.	/	.	.
CN(C)c1ccc(C=c2c3ccccc3n3c2cc(-c2ccccc2)[n+]3C)cc1	42.7	.	.	/	139.7	.	4.4µM
CN(C)c1ccc(NC2=C(Cl)C(=O)c3ccccc3C2=O)cc1	63.8	.	.	.	/	.	1.92µM
COc1ccccc1S(=O)(=O)N[C@H]1CC[C@H](CC(=O)N2CCN(C)CC2)O[C@H]1CO	.	.	.	.	.	.	/
CCCC(=O)NC(c1ccccc1)c1ccc2cccnc2c1O (centres undefined)	?	.	.	.	.	.	/
COc1ccc(/C=C/C(=O)c2cc3c(cc2N)OCO3)cc1	38	.	.	.	/	.	.
CCOc1ccc(NCc2cccn2-c2nnc(N3CCC(C(=O)NCCCN4CCCCC4C)CC3)s2)cc1 (centres undefined)	47	.	.	.	/	.	14µM
CCOc1ccc(NCc2cccn2-c2nnc(N3CCC(C(=O)NCCCN4C(C)CCCC4C)CC3)s2)cc1 (centres undefined)	51	.	.	.	/	.	11µM
CCC1CCCCN1C(=S)NN=C(C)c1ccccn1 (centres undefined)	37	.	/	/	.	.	7.4µM
Nc1ccc2[nH]ncc2c1	44.7	.	.	.	.	.	.
CC(C)(C)OC(=O)N1CCCN(C(c2ccnc3ccccc23)c2nnnn2-c2ccc3c(c2)OCCO3)CC1 (centres undefined)	36.2	.	.	.	.	.	.
O=C(Nc1ccc(Cl)cc1Cl)c1cc2ccccc2o1	.	.	.	.	/	.	/
Cc1c(N=C2C=CC(=O)c3ccccc32)c(=O)n(-c2ccccc2)n1C	35	.	.	.	.	.	.
CC(C)N=C(N)N=C(N)Nc1ccc(Cl)cc1	.	.	.	.	.	.	/
Cc1ccc2c(c1)C1CN(C)CCC1N2Sc1ccccc1[N+](=O)[O-] (centres undefined)	35	.	.	.	.	.	9.3µM
COc1ccc(CC(=O)Nc2nccs2)cc1OC	/	/	/	/	.	/	/
C[C@@H]1CN([C@@H](C)CO)C(=O)Cc2cc(NS(=O)(=O)c3cn(C)cn3)ccc2O[C@@H]1CN(C)S(C)(=O)=O	.	.	.	.	.	.	/
c1ccc(N=Nc2ccc3cccccc2-3)cc1	77	.	-20	.	.	.	1µM
CCOc1ccc(N(C)S(=O)(=O)c2cc(-c3cc(C)no3)ccc2CC)cc1	.	.	.	.	/	.	/
C[C@@H]1CN([C@@H](C)CO)C(=O)c2cc(NS(C)(=O)=O)ccc2O[C@@H]1CN(C)Cc1ccc(Oc2ccccc2)cc1	.	.	.	.	.	.	/
COc1cccc(/C=C2\Oc3cc(OCC(=O)N4CCCCC4)ccc3C2=O)c1OC	.	.	.	.	/	.	/
Cc1ccc2c(c1)c1c(n2CC(O)CN2CCCCCC2)CCCC1 (centres undefined)	35	.	.	.	.	.	.
Fc1ccccc1-c1ccc(C2[C@H]3CNC[C@@H]2N3CC2CC2)cc1 (some centres undefined)	/	/	.	/	/	/	/
O=C1N[C@H](Cc2ccccc2)COCc2cnnn2CC[C@@H]1Cc1cccc(F)c1	/	/	.	/	/	/	/
SMILES	AF4-AF9 inh	ERAP1 HTS inh	Ecoli rRNA inh	SIRT5 block	E-sel inducer	S100A4 MyoIIA	AlphaScreen intf
NC(N)=NCCCS(=O)(=O)Nc1ccc(Nc2c3ccccc3nc3cc([N+](=O)[O-])ccc23)cc1	78	.	/	.	/	.	5.6µM
CC(C)NC(=O)N(C)C[C@H]1Oc2cc(C#CC(C)(C)O)ccc2S(=O)(=O)N([C@H](C)CO)C[C@@H]1C	.	.	.	.	.	.	/
CCCC#Cc1cnc2c(c1)C(=O)N([C@H](C)CO)C[C@@H](C)[C@H](CN(C)C(=O)CN1CCOCC1)O2	.	.	.	.	.	.	/
O=C(C[C@@H]1CC[C@H](NC(=O)C2CCOCC2)[C@@H](CO)O1)NCC1CC1	.	.	.	.	.	.	/
O=C(C[C@H]1C[C@H]2c3cc(NC(=O)c4ccc5c(c4)OCO5)ccc3O[C@H]2[C@H](CO)O1)NCC(F)(F)F	.	.	.	.	.	.	/
C[C@@H]1CCCCO[C@H](CN(C)Cc2ccc3c(c2)OCO3)[C@@H](C)CN([C@@H](C)CO)C(=O)c2cc(NS(=O)(=O)c3ccc(Cl)cc3)ccc2O1	.	.	.	.	/	.	/
CN1c2ccc(-c3cccc(C#N)c3)cc2[C@H]2[C@H](CCN2C(=O)CC2CC2)[C@H]1CO	/	/	.	/	.	/	/
COc1ccc(S(=O)(=O)Nc2cccc3c2O[C@H](CN(C)CC2CC2)[C@H](C)CN([C@H](C)CO)C3=O)cc1	.	.	.	.	.	.	/
CO[C@H]1CN(C)C(=O)c2cc(NC(=O)Nc3cc(F)ccc3F)ccc2OC[C@@H](C)N(C)C[C@@H]1C	.	.	.	.	.	.	/
COc1cccc(CNc2ccc3[nH]c(=O)[nH]c3c2)c1OCc1ccccc1F	40.8	.	.	.	.	.	.
CC(=O)OCCNc1cc(N2CCN(C)CC2)c2noc3c2c1C(=O)c1ccccc1-3	86	.	.	.	.	.	8.6µM
CC(C)CC#Cc1ccc([C@H]2[C@@H](CO)N3CCCCN(S(=O)(=O)c4ccc(F)cc4)C[C@@H]23)cc1	.	.	.	.	.	.	/
O=C(C1=NN[C@@H]2C(=O)N(c3cccc(F)c3)C(=O)[C@H]12)c1cnccn1	.	.	/	.	/	.	/
O=C(c1ccccc1F)N1CC(=O)N2[C@H](CO)[C@H](c3ccc(C#Cc4ccccc4)cc3)[C@H]2C1	.	.	.	.	.	.	/
C[C@H](CO)N1C[C@H](C)[C@@H](CN(C)C)Oc2ccc(NS(=O)(=O)c3ccc(Cl)cc3)cc2C1=O	.	.	.	.	/	.	/
